This note sets out measurements from ChEMBL document CHEMBL4028857, “Anchimerically Activated ProTides as Inhibitors of Cap-Dependent Translation and Inducers of Chemosensitization in Mantle Cell Lymphoma” (J Med Chem, 2017).

For orientation: half-life means the time in which the quantity being followed falls by half. What is called IC50 is the midpoint of a concentration-inhibition curve. One may read the AUC as the area under the concentration-time curve, a measure of exposure. What is called Cmax is the highest concentration seen after dosing.

Series [1] can be described thus: Half life in HEPES buffer at 80 uM at pH 7.2 by RP-HPLC analysis. In kind it is physicochemical. In short, it runs like this:
(§1)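 Compound at 80 µM in 20 mM HEPES (pH 7.2 or 2.0) incubated at 37 °C; aliquots analyzed by RP-HPLC at 0, 1, 4, 6, 12, 18 and 24 h to follow methylthioalkyl deprotection and derive half-life.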

Series [2] in a line: Half life in HEPES buffer at 80 uM at pH 2 by RP-HPLC analysis. In kind it is physicochemical. Summed up:
as §1

Series [3] is described as follows: Half life in Sprague-Dawley rat plasma at 150 uM at pH 7.4 by RP-LCMS analysis. The format is ADME. In short, it runs like this: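 Pooled female Sprague-Dawley rat plasma, pre-warmed 2 min at 37 °C, incubated with compound in triplicate at 37 °C to follow deprotection and half-life.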
A short description of series [4]: Prodrug activation in human Mino cells assessed as 9-((2R,3R,4S,5R)-5-(((((2-(1H-Indol-3-yl)ethyl)amino)-(hydroxy)phosphoryl)oxy)methyl)-3,4-dihydroxytetrahydrofuran-2-yl)-2-amino-7-(2-(4-chlorophenoxy)ethyl)-6-oxo-6,9-dihydro-1H-purin-7-ium formation per 5 million cells at 150 uM after 12 hrs by LC-MS/MS analysis. In kind it is cell-based. Summed up:
(§2)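 Mantle cell lymphoma cells (five million) grown in RPMI with 10% FBS, penicillin/streptomycin and L-glutamine at 37 °C, 5% CO2, then exposed to 150 µM compound for 12 h at 37 °C. Washed with ice-cold PBS, pellet extracted in MeOH/NH4OAc (60:40) with 80 fmol internal standards, three liquid-N2 freeze–thaw cycles, filtered, dried, redissolved in 20 mM HEPES pH 7.2. Analysed by LC-MS/MS against a standard curve.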

Series [5] addresses T1, Adenosine 5'-monophosphoramidase HINT1 (Homo sapiens, UniProt P49773). The series can be described thus: Prodrug activation in human Mino cells assessed as Hint1 mediated 2-amino-7-(2-(4-chlorophenoxy)ethyl)-9-((2R,3R,4S,5R)-3,4-dihydroxy-5-(phosphonooxymethyl)tetrahydrofuran-2-yl)-6-oxo-6,9-dihydro-1H-purin-7-ium formation per 5 million cells at 150 uM after 12 hrs by LC-MS/MS analysis. In kind it is cell-based. Summed up:
as §2

Series [6] addresses T1, Adenosine 5'-monophosphoramidase HINT1. As to the kind of experiment: Prodrug activation in human GRANTA-519 cells assessed as Hint1 mediated 2-amino-7-(2-(4-chlorophenoxy)ethyl)-9-((2R,3R,4S,5R)-3,4-dihydroxy-5-(phosphonooxymethyl)tetrahydrofuran-2-yl)-6-oxo-6,9-dihydro-1H-purin-7-ium formation per 5 million cells at 150 uM after 12 hrs by LC-MS/MS analysis. In kind it is cell-based. In short, it runs like this:
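Five million MCL cells in RPMI/10% FBS with penicillin, streptomycin and L-glutamine were exposed to compound (150 µM) for 12 h at 37 °C. Cells were washed in cold PBS, extracted in MeOH/NH4OAc (60:40) with 80 fmol internal standards, freeze-thawed three times, then filtered and dried. Residue was taken up in HEPES for LC-MS/MS, quantified against an internal-standard curve.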

The next series relates to Z-138. The series can be described thus: Antiproliferative activity against human Z138 cells preincubated for 48 hrs followed by thymidine addition measure after 16 hrs by Thymidine incorporation assay. In kind it is functional, cell-based. Summed up: (§3)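 MCL lines treated 48 h with compound re-added daily, alone or with co-drug (ibrutinib 25 µM where used), then thymidine added for a further 16 h; proliferation read as thymidine incorporation.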

The subject of series [7] is Granta-519. The series can be described thus: Antiproliferative activity against human GRANTA-519 cells preincubated for 48 hrs followed by thymidine addition measure after 16 hrs by Thymidine incorporation assay. In kind it is functional, cell-based. Summed up: as §3
In general terms: Incorporation of labelled thymidine or its analogues reports DNA synthesis.

In series [8] the test system is Granta-519. The series can be described thus: Antiproliferative activity against human GRANTA-519 cells at 200 uM preincubated for 48 hrs followed by thymidine addition measure after 16 hrs by Thymidine incorporation assay. The format is functional. In short, it runs like this:
as §3

The nature of series [9]: Antiproliferative activity against human Mino cells after 48 hrs by Annexin V/propidium iodide based flow cytometric analysis. In kind it is functional, cell-based. In short, it runs like this: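 MCL lines treated 48 h with compound re-added daily (alone or with co-drug; ibrutinib 25 µM), then survival assessed by Annexin V/PI flow cytometry.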
For series [10], the target named is Eukaryotic translation initiation factor 4E (Homo sapiens) (UniProt P06730). The series can be described thus: Inhibition of eIF4E in human GRANTA-519 cells assessed as down regulation of Bcl-2 protein expression at 50 to 200 uM after 48 hrs by Western blot method. The format is cell-based. In short, it runs like this: (§4)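 MCL lines treated 48 h with compound; protein quantified and Western blotted with eIF4E, eIF4G, actin, c-Myc and Bcl-2 antibodies.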
Sequence of Eukaryotic translation initiation factor 4E (Homo sapiens) (P06730 whole entry): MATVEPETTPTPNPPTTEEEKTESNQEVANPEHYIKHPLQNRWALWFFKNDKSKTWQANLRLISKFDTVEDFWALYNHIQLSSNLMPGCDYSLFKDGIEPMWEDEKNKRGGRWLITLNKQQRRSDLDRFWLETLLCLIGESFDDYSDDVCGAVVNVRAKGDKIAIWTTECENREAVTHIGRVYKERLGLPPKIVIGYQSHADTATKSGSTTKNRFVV

For series [11] the target is unchanged. The series can be described thus: Inhibition of eIF4E in human Mino cells assessed as down regulation of Bcl-2 expression at 50 to 200 uM after 48 hrs by Western blot method. The format is cell-based. In short, it runs like this: as §4
For series [12] the target is unchanged. As to the kind of experiment: Inhibition of eIF4E in human Mino cells assessed as down regulation of c-Myc mRNA expression at 100 uM by RT-PCR based RNA Immunoprecipitation. The format is cell-based. In short, it runs like this: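 RNA-immunoprecipitation on Mino cells with a RNA-binding protein immunoprecipitation kit.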
Series [13] has the same target. The series can be described thus: Inhibition of eIF4E in human Mino cells assessed as potentiation of ibrutinib induced antiproliferation at 100 uM preincubated for 48 hrs followed by thymidine addition measure after 16 hrs by Thymidine incorporation assay. In kind it is cell-based. Summed up:
as §3

Series [14] addresses T1, Adenosine 5'-monophosphoramidase HINT1. The series can be described thus: Prodrug activation in human GRANTA-519 cells assessed as hint1-mediated 2-amino-7-(2-(4-chlorophenoxy)ethyl)-9-((2R,3R,4S,5R)-3,4-dihydroxy-5-(phosphonooxymethyl)tetrahydrofuran-2-yl)-6-oxo-6,9-dihydro-1H-purin-7-ium formation per 5 million cells at 150 uM after 12 hrs by LC-MS/MS analysis relative to 9-((2R,3R,4S,5R)-5-(((((2-(1H-Indol-3-yl)ethyl)amino)-(hydroxy)phosphoryl)oxy)methyl)-3,4-dihydroxytetrahydrofuran-2-yl)-2-amino-7-(2-(4-chlorophenoxy)ethyl)-6-oxo-6,9-dihydro-1H-purin-7-ium. In kind it is cell-based. Summed up:
as §2

Series [15] relates to Rattus norvegicus. As to the kind of experiment: AUC (0 to 8 hrs) in Sprague-Dawley rat plasma assessed as 9-((2R,3R,4S,5R)-5-(((((2-(1H-Indol-3-yl)ethyl)amino)-(hydroxy)phosphoryl)oxy)methyl)-3,4-dihydroxytetrahydrofuran-2-yl)-2-amino-7-(2-(4-chlorophenoxy)ethyl)-6-oxo-6,9-dihydro-1H-purin-7-ium at 25 mg/kg, po by LC-MS/MS analysis. The format is ADME, organism-based. Details: time < 8 hr, dose 25 mg/kg, route oral. As to conditions: in vivo. Summed up: (§5)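 Female Sprague-Dawley rats (250-274 g, n=3, catheterized femoral/jugular veins) dosed once p.o. by gavage (25 mg/kg) then, after a 3-day washout, i.v. (2.5 mg/kg). Formulation: 10 mg/mL in 0.5% aqueous CMC with 5% DMSO. Serial blood draws to 480 min into K2EDTA; plasma protein-precipitated with acetonitrile plus internal standards; LC-MS/MS (positive MRM); non-compartmental PK; %F from dose-normalized AUC per rat.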

Series [16] deals with Rattus norvegicus. The series can be described thus: AUC (0 to 8 hrs) in Sprague-Dawley rat plasma assessed as 9-((2R,3R,4S,5R)-5-(((((2-(1H-Indol-3-yl)ethyl)amino)-(hydroxy)phosphoryl)oxy)methyl)-3,4-dihydroxytetrahydrofuran-2-yl)-2-amino-7-(2-(4-chlorophenoxy)ethyl)-6-oxo-6,9-dihydro-1H-purin-7-ium at 2.5 mg/kg, iv by LC-MS/MS analysis. The format is ADME, organism-based. Details: time < 8 hr, dose 2.5 mg/kg, route intravenous. The note with it: in vivo. In short, it runs like this: as §5

In series [17] the test system is Rattus norvegicus. As to the kind of experiment: Cmax in Sprague-Dawley rat assessed as 9-((2R,3R,4S,5R)-5-(((((2-(1H-Indol-3-yl)ethyl)amino)-(hydroxy)phosphoryl)oxy)methyl)-3,4-dihydroxytetrahydrofuran-2-yl)-2-amino-7-(2-(4-chlorophenoxy)ethyl)-6-oxo-6,9-dihydro-1H-purin-7-ium level at 25 mg/kg, po measured at 30 mins post dose by LC-MS/MS analysis. The format is ADME, organism-based. Further details: dose 25 mg/kg, route oral. As to conditions: in vivo, 0.5 h. In short, it runs like this: as §5

SMILES strings stand for the structures. Active and inactive are the calls of the source. The calls are words filed in the database; no cut-off is given here.

T1 sequence (P49773 whole entry): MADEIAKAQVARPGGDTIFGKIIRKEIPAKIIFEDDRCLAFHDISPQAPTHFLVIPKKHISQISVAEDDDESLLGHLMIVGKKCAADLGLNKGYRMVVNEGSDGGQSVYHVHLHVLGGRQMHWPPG

As for `CSCCOP(=O)(NCCc1c[nH]c2ccccc12)OC[C@H]1O[C@@H](n2c[n+](CCOc3ccc(Cl)cc3)c3c(=O)[nH]c(N)nc32)[C@H](O)[C@@H]1O` (some centres undefined), the results for the half-life at 80 µM in series [1] and in series [2] were 8.5 h and 5 h, respectively. Also, the half-life at 150 µM in series [3] was 7.2 h. Further, the Drug metabolism in series [4] was 64.6 pmol; in series [5], 218 pmol; in series [6], 10.3 pmol. In addition, the Activity result with Z-138 was “Dose-dependent effect”; with Granta-519 [7], “Dose-dependent effect”; in the series on Granta-519 [8] it was 100%. For the same compound, the IC50 in the series on Granta-519 [7] is 50 µM; in series [9], over 200 µM. Moreover, the inhibition result in [10], in series [11] and in [12] was “inactive” throughout. For the same compound, the inhibition entry in series [13] is “Active”. Moreover, the “fold change (FC)” value in series [14] is reported as 1.9. The AUC stood at 2.6 µg·min/mL in the series with Rattus norvegicus [15] and 0.5 µg·min/mL with Rattus norvegicus [16]. Also, in the series on Rattus norvegicus [17], the Cmax was determined as 6 ng/mL.
